Biological target: Transient receptor potential cation channel subfamily V member 1 (Rattus norvegicus) (UniProt O35433)
Test: Agonist activity at rat TRPV1 expressed in CHO cells assessed as stimulation of Ca2+ uptake relative to capsaicin
Format: cell-based
In short: (§1)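 Functional 45Ca2+ uptake assay in CHO cells heterologously expressing rat or human TRPV1. Agonism is reported as EC50, and as % of the capsaicin response. Antagonism is reported as Ki(ant) against capsaicin-stimulated 45Ca2+ uptake, and as % antagonism of that response. Ki and EC50 are mean ± SEM of three or more independent experiments.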

Sequence of Transient receptor potential cation channel subfamily V member 1 (Rattus norvegicus) (O35433 whole entry): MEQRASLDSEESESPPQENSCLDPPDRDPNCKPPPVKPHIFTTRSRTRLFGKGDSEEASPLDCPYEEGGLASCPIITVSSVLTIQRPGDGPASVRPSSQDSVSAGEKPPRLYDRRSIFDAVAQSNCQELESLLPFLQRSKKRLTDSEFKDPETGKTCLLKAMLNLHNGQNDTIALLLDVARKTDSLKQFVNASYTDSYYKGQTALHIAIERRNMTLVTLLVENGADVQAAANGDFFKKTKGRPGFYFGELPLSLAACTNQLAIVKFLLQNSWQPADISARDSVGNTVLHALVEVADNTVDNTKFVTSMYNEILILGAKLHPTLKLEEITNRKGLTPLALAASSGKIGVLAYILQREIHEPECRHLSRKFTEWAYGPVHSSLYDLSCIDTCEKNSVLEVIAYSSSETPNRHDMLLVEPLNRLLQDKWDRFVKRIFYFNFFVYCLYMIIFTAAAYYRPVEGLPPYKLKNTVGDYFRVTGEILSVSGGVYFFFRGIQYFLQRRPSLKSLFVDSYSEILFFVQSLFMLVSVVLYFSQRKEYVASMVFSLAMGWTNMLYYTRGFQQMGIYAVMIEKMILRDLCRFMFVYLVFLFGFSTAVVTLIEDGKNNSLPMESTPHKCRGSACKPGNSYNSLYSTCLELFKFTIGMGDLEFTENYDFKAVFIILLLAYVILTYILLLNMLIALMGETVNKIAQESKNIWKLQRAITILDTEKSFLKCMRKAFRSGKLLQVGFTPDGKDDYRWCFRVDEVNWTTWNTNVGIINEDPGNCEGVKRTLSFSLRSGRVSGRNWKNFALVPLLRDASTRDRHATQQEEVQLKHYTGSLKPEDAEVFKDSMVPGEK

Question: Which Activity does the source give for `C=C(C)[C@]12C[C@@H](C)[C@@]34O[C@](Cc5ccccc5)(O[C@@H]1[C@@H]3C=C(COC(=O)Oc1cc(Cl)c(O)c(OC)c1)C[C@]1(O)C(=O)C(C)=C[C@@H]41)O2` here?
Answer: 13%

Biological target: T1, Transient receptor potential cation channel subfamily V member 1 (Homo sapiens, UniProt Q8NER1)
Test: Displacement of [3H]RTX from human TRPV1 expressed in CHO cells
Format: cell-based
In short: (§2)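 Competitive binding against [3H]RTX on rat or human TRPV1 heterologously expressed in CHO cells. Affinity is reported as Ki, as mean ± SEM of three or more independent experiments.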

T1 sequence (Q8NER1 whole entry): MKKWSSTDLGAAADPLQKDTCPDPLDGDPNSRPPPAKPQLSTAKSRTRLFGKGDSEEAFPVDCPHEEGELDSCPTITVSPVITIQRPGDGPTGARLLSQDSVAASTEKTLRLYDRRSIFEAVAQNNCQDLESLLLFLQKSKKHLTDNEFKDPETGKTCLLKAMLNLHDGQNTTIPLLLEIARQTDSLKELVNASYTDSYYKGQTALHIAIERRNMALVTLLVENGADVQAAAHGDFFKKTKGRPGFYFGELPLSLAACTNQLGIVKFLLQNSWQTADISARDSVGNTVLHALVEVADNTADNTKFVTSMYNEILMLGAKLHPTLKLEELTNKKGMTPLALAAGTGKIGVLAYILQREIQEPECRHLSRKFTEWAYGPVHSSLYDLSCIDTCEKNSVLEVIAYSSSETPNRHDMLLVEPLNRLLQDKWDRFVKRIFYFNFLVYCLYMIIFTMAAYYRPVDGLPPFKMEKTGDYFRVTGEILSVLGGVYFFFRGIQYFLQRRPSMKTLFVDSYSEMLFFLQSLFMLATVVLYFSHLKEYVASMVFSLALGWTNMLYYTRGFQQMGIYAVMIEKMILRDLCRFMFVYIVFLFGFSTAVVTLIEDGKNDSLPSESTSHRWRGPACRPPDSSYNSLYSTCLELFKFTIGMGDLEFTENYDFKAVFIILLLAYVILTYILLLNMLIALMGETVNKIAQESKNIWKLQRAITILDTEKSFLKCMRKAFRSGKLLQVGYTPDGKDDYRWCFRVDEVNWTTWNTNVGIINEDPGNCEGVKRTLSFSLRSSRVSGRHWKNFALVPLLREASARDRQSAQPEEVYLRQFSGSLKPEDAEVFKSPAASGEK

Question: Which Ki does the source give for `C=C(C)[C@]12C[C@@H](C)[C@@]34O[C@](Cc5ccccc5)(O[C@@H]1[C@@H]3C=C(COC(=O)Oc1cc(I)c(N)c(OC)c1)C[C@]1(O)C(=O)C(C)=C[C@@H]41)O2` here?
Answer: 990 nM

Question: Which Ki does the source give for `C=C(C)[C@]12C[C@@H](C)[C@@]34O[C@](Cc5ccccc5)(O[C@@H]1[C@@H]3C=C(COC(=O)Cc1cc(I)c(O)c(OC)c1)C[C@]1(O)C(=O)C(C)=C[C@@H]41)O2` [IODORESINIFERATOXIN] here?
Answer: 11.8 nM

Question: `C=C(C)[C@]12C[C@@H](C)[C@@]34O[C@](Cc5ccccc5)(O[C@@H]1[C@@H]3C=C(COC(=O)Oc1ccc(N)c(OC)c1)C[C@]1(O)C(=O)C(C)=C[C@@H]41)O2` was tested. Which Ki did it give?
Answer: 140 nM

Question: `C=C(C)[C@]12C[C@@H](C)[C@@]34O[C@](Cc5ccccc5)(O[C@@H]1[C@@H]3C=C(COC(=O)Cc1ccc(O)c(OC)c1)C[C@]1(O)C(=O)C(C)=C[C@@H]41)O2` [RESINIFERATOXIN] was tested. Which Ki did it give?
Answer: 1.23 nM

Question: How did the Ki turn out when `C=C(C)[C@]12C[C@@H](C)[C@@]34O[C@](Cc5ccccc5)(O[C@@H]1[C@@H]3C=C(COC(=O)Oc1cc(Cl)c(O)c(OC)c1)C[C@]1(O)C(=O)C(C)=C[C@@H]41)O2` was run?
Answer: 50 nM

Question: For `C=C(C)[C@]12C[C@@H](C)[C@@]34O[C@](Cc5ccccc5)(O[C@@H]1[C@@H]3C=C(COC(=O)Oc1cc(F)c(O)c(OC)c1)C[C@]1(O)C(=O)C(C)=C[C@@H]41)O2`, which Ki is on record?
Answer: 138 nM

Biological target: T2, Transient receptor potential cation channel subfamily V member 1 (Rattus norvegicus, UniProt O35433)
Test: Agonist activity at rat TRPV1 expressed in CHO cells assessed as stimulation of Ca2+ uptake
Format: cell-based
In short: as §1

T2 sequence (O35433 whole entry): as the sequence (O35433 whole entry) above

Question: With `C=C(C)[C@]12C[C@@H](C)[C@@]34O[C@](Cc5ccccc5)(O[C@@H]1[C@@H]3C=C(COC(=O)Oc1ccc(N)c(OC)c1)C[C@]1(O)C(=O)C(C)=C[C@@H]41)O2` as the molecule, how does the EC50 read?
Answer: 1.84 nM

Question: `C=C(C)[C@]12C[C@@H](C)[C@@]34O[C@](Cc5ccccc5)(O[C@@H]1[C@@H]3C=C(COC(=O)Oc1cc(F)c(O)c(OC)c1)C[C@]1(O)C(=O)C(C)=C[C@@H]41)O2` was tested. Which EC50 did it give?
Answer: 4.97 nM

Biological target: T2, Transient receptor potential cation channel subfamily V member 1
Test: Antagonist activity at rat TRPV1 expressed in CHO cells assessed as inhibition of capsaicin-stimulated Ca2+ uptake
Format: cell-based
In short: as §1

Question: Which Ki does the source give for `C=C(C)[C@]12C[C@@H](C)[C@@]34O[C@](Cc5ccccc5)(O[C@@H]1[C@@H]3C=C(COC(=O)Oc1cc(I)c(N)c(OC)c1)C[C@]1(O)C(=O)C(C)=C[C@@H]41)O2` here?
Answer: 2.68 nM

Question: How did the Ki turn out when `C=C(C)[C@]12C[C@@H](C)[C@@]34O[C@](Cc5ccccc5)(O[C@@H]1[C@@H]3C=C(COC(=O)Oc1cc(Cl)c(O)c(OC)c1)C[C@]1(O)C(=O)C(C)=C[C@@H]41)O2` was run?
Answer: 21.3 nM

Biological target: T1, Transient receptor potential cation channel subfamily V member 1
Test: Antagonist activity at human TRPV1 expressed in CHO cells assessed as inhibition of capsaicin-stimulated Ca2+ uptake
Format: cell-based
In short: as §1

Question: Which Ki does the source give for `C=C(C)[C@]12C[C@@H](C)[C@@]34O[C@](Cc5ccccc5)(O[C@@H]1[C@@H]3C=C(COC(=O)Oc1cc(I)c(N)c(OC)c1)C[C@]1(O)C(=O)C(C)=C[C@@H]41)O2` here?
Answer: 1800 nM

Question: How did the Ki turn out when `C=C(C)[C@]12C[C@@H](C)[C@@]34O[C@](Cc5ccccc5)(O[C@@H]1[C@@H]3C=C(COC(=O)Cc1cc(I)c(O)c(OC)c1)C[C@]1(O)C(=O)C(C)=C[C@@H]41)O2` [IODORESINIFERATOXIN] was run?
Answer: 5.87 nM

Question: `C=C(C)[C@]12C[C@@H](C)[C@@]34O[C@](Cc5ccccc5)(O[C@@H]1[C@@H]3C=C(COC(=O)Oc1cc(Cl)c(O)c(OC)c1)C[C@]1(O)C(=O)C(C)=C[C@@H]41)O2` was tested. Which Ki did it give?
Answer: 451 nM

Biological target: T1, Transient receptor potential cation channel subfamily V member 1
Test: Agonist activity at human TRPV1 expressed in CHO cells assessed as stimulation of Ca2+ uptake
Format: cell-based
In short: as §1

Question: Which EC50 does the source give for `C=C(C)[C@]12C[C@@H](C)[C@@]34O[C@](Cc5ccccc5)(O[C@@H]1[C@@H]3C=C(COC(=O)Oc1ccc(N)c(OC)c1)C[C@]1(O)C(=O)C(C)=C[C@@H]41)O2` here?
Answer: 6.28 nM

Question: With `C=C(C)[C@]12C[C@@H](C)[C@@]34O[C@](Cc5ccccc5)(O[C@@H]1[C@@H]3C=C(COC(=O)Cc1ccc(O)c(OC)c1)C[C@]1(O)C(=O)C(C)=C[C@@H]41)O2` [RESINIFERATOXIN] as the molecule, how does the EC50 read?
Answer: 0.92 nM

Question: `C=C(C)[C@]12C[C@@H](C)[C@@]34O[C@](Cc5ccccc5)(O[C@@H]1[C@@H]3C=C(COC(=O)Oc1cc(Cl)c(O)c(OC)c1)C[C@]1(O)C(=O)C(C)=C[C@@H]41)O2` was tested. Which EC50 did it give?
Answer: 183 nM

Question: For `C=C(C)[C@]12C[C@@H](C)[C@@]34O[C@](Cc5ccccc5)(O[C@@H]1[C@@H]3C=C(COC(=O)Oc1cc(F)c(O)c(OC)c1)C[C@]1(O)C(=O)C(C)=C[C@@H]41)O2`, which EC50 is on record?
Answer: 16.3 nM

Biological target: T2, Transient receptor potential cation channel subfamily V member 1
Test: Displacement of [3H]RTX from rat TRPV1 expressed in CHO cells
Format: cell-based
In short: as §2

Question: How did the Ki turn out when `C=C(C)[C@]12C[C@@H](C)[C@@]34O[C@](Cc5ccccc5)(O[C@@H]1[C@@H]3C=C(COC(=O)Oc1cc(I)c(N)c(OC)c1)C[C@]1(O)C(=O)C(C)=C[C@@H]41)O2` was run?
Answer: 3.01 nM

Question: `C=C(C)[C@]12C[C@@H](C)[C@@]34O[C@](Cc5ccccc5)(O[C@@H]1[C@@H]3C=C(COC(=O)Oc1ccc(N)c(OC)c1)C[C@]1(O)C(=O)C(C)=C[C@@H]41)O2` was tested. Which Ki did it give?
Answer: 0.58 nM

Question: With `C=C(C)[C@]12C[C@@H](C)[C@@]34O[C@](Cc5ccccc5)(O[C@@H]1[C@@H]3C=C(COC(=O)Oc1cc(Cl)c(O)c(OC)c1)C[C@]1(O)C(=O)C(C)=C[C@@H]41)O2` as the molecule, how does the Ki read?
Answer: 1.64 nM

Question: For `C=C(C)[C@]12C[C@@H](C)[C@@]34O[C@](Cc5ccccc5)(O[C@@H]1[C@@H]3C=C(COC(=O)Oc1cc(F)c(O)c(OC)c1)C[C@]1(O)C(=O)C(C)=C[C@@H]41)O2`, which Ki is on record?
Answer: 1.17 nM
